This passage reports IC50, Time and Ratio IC50 results from ChEMBL document CHEMBL4184339, “NMR Biochemical Assay for Oxidosqualene Cyclase: Evaluation of Inhibitor Activities on Trypanosoma cruzi and Human Enzymes” (J Med Chem, 2018).

The test system of test [1] is Trypanosoma cruzi. The experiment in a line: Antiparasitic activity against epimastigote stage of Trypanosoma cruzi Tulahuen assessed as inhibition of parasite proliferation after 48 hrs by Alamar Blue assay. It is filed as functional, organism-based. In outline:
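Epimastigotes (one million per assay) were cultured in LIT medium with 10% newborn calf serum and co-incubated with compound. Afterwards, alamarBlue was added and fluorescence was read as a measure of viability.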

For test [2], the system named is Trypanosoma cruzi. The experiment in a line: Parasiticidal activity against amastigote stage of Trypanosoma cruzi Tulahuen infected in mouse brain fibroblast assessed as time duration of effect at 10.9 microM preincubated for 5 days followed by another 10 days incubation with fresh compound. It is filed as functional.
A short description of test [3]: Selectivity ratio of IC50 for human C-terminal His6-tagged OSC to IC50 for Trypanosoma cruzi strain CL Brener C-terminal His6-tagged OSC.
The nature of test [4]: Inhibition of Trypanosoma cruzi strain CL Brener C-terminal His6-tagged OSC expressed in Pichia pastoris GS115 using 2,3-oxidosqualene as substrate after 20 mins by 1H NMR method. In outline:
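T. cruzi OSC was expressed in Pichia pastoris GS115, first grown in BMGY ([…]glycerol) at 30 °C for 3 days and then induced in BMMY (1% methanol) at 25 °C for 2 days. Cells were homogenized in Tris-HCl pH 7.5 with 250 mM NaCl. Purification buffers contained 0.2% Triton X-100 or 0.2–1.2% β-octylglucoside. The substrate, 2,3-oxidosqualene, was in 10 mM sodium phosphate buffer with varied inhibitor. Reactions started with 19 nM enzyme (final) and ran at 37 °C for 20 min. Lanosterol was quantified by 1H NMR with factor analysis, and IC50 was taken from a fit of the first-factor score.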

Test [5] has as its system Trypanosoma cruzi. The experiment in a line: Parasiticidal activity against amastigote stage of Trypanosoma cruzi Tulahuen infected in mouse brain fibroblast assessed as time duration of effect at 21.8 microM preincubated for 5 days followed by another 10 days incubation with fresh compound. It is filed as functional.
A further test concerns the target T1, Lanosterol synthase (Homo sapiens, UniProt P48449).
T1 sequence (P48449 whole entry): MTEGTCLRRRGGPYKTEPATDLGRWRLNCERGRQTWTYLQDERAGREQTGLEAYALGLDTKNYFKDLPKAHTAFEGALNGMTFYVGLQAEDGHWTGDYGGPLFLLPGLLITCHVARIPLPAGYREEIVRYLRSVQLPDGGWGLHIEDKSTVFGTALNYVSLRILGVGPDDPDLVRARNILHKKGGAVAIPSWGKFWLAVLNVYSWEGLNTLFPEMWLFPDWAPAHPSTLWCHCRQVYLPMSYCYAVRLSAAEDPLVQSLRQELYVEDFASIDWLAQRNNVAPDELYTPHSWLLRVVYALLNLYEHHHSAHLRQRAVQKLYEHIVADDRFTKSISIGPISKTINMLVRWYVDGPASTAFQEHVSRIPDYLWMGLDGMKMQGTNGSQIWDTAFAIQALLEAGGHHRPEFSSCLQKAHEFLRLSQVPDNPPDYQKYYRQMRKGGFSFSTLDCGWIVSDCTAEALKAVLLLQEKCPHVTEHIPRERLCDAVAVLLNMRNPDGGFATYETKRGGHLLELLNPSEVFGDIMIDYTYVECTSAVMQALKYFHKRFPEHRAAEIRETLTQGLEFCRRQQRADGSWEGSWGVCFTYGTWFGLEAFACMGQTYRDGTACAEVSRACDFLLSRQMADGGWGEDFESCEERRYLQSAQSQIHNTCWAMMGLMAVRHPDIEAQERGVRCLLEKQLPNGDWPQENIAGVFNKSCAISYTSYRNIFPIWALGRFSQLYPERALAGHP
The experiment in a line: Inhibition of human C-terminal His6-tagged OSC expressed in Pichia pastoris GS115 using 2,3-oxidosqualene as substrate after 90 mins by 1H NMR method. In outline:
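Human OSC was expressed in Pichia pastoris GS115 using BMGY at 30 °C for 3 days, then BMMY methanol induction at 25 °C for 2 days. Purification included a Superdex 200 step, with buffers containing 0.2% Triton X-100 or 0.2–0.8% β-octylglucoside. Product was measured by NMR with factor analysis, and IC50 was fitted from the first-factor score.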

Test [6] relates to Trypanosoma cruzi. The experiment in a line: Parasiticidal activity against amastigote stage of Trypanosoma cruzi Tulahuen infected in mouse brain fibroblast assessed as time duration of effect at 9.6 microM preincubated for 5 days followed by another 10 days incubation with fresh compound. In kind it is functional.
In test [7] the test system is Trypanosoma cruzi. The experiment in a line: Parasiticidal activity against amastigote stage of Trypanosoma cruzi Tulahuen infected in mouse brain fibroblast assessed as time duration of effect at 19.2 microM preincubated for 5 days followed by another 10 days incubation with fresh compound. It is filed as functional.

Take `CN(C)CCOc1ccc(OC2CCN(S(=O)(=O)c3ccc(F)cc3)CC2)cc1.Cl`: the IC50 with Trypanosoma cruzi [1] is 2150 nM; in test [4] it was 44 nM; against Lanosterol synthase, 120 nM. Moreover, the Time in the test on Trypanosoma cruzi [2] amounted to 21 days; in the test with Trypanosoma cruzi [5], 29 days. Also, the Ratio IC50 in test [3] came out at 2.7.
In test [4], `C=CCN(C)CCCCCCOc1ccc(C(=O)c2ccc(Br)cc2)c(F)c1` returned an IC50 of 13 nM.
`C=CCN(C)Cc1ccc(N2CCC(N(C)S(=O)(=O)c3ccc(Cl)cc3)CC2)cc1.Cl.Cl`: the IC50 with Trypanosoma cruzi [1] turned out to be 110 nM; in test [4], 42 nM; at Lanosterol synthase, 16 nM. In addition, the Time in the test on Trypanosoma cruzi [6] is 62 days; with Trypanosoma cruzi [7], 80 days. Further, the Ratio IC50 in test [3] stood at 0.38.
Consider `CN(C)Cc1ccc(N2CCC(N(C)S(=O)(=O)c3ccc(Cl)cc3)CC2)cc1`, for which the Ratio IC50 in test [3] was 1.6. For the same compound, the IC50 in test [4] turned out to be 140 nM; against Lanosterol synthase, 230 nM.
Consider `O=C(Cn1ccnc1[N+](=O)[O-])NCc1ccccc1` [BENZNIDAZOLE], for which the Time with Trypanosoma cruzi [6] is 35 days; in the test on Trypanosoma cruzi [7], 53 days.
